SENP6 block: SENP6 protease inhibitors, primary screen, biochemical, luminescence, uHTS; Sentrin-specific protease 6 (Homo sapiens), Q9GZR1; Recombinant SENP6 catalytic domain, aminoluciferin luminescence; inhibition, % at 10 µM; 330,000 tested, 1.8% active;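 active = inhibition above about 50% at the single tested dose, limit read from the data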
Target sequence (Q9GZR1 628-1112 limits assumed): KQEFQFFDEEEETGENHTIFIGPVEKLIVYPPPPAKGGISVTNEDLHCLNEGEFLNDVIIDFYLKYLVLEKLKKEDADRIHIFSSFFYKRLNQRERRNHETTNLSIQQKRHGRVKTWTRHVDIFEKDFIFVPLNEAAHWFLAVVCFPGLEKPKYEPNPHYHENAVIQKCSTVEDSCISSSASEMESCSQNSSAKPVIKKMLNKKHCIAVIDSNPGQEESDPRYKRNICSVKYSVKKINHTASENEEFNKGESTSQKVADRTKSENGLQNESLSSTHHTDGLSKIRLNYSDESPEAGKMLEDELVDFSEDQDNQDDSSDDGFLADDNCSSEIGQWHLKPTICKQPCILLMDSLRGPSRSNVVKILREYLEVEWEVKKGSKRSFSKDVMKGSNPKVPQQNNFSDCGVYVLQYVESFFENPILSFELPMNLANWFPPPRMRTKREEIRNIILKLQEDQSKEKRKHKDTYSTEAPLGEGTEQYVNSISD
SENP8 block-1: SENP8 protease inhibitors, primary screen, biochemical, luminescence | purified SENP8, Z-RLRGG-aminoluciferin cleavage | inhibition, % at 10 µM | 330,000 tested, 1.2% active; in the data active = inhibition above about 50%
SENP1 FRET inh: human SENP1 catalytic domain inhibitors, primary screen, biochemical, FRET, uHTS; inhibition, % at 10 µM; recombinant SENP1 catalytic domain, CyPet-SUMO1-YPet FRET cleavage; 360,000 tested, 0.21% active; Sentrin-specific protease 1 (Homo sapiens), Q9P0U3;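 active = inhibition at least 30% at 10 µM, raw YFP signal under a set limit, fluorescence ratio 0.5 to 1.5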
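Material: hSENP1 catalytic domain, recombinant; medium: Tris pH 8 with BME, BSA, NP40 and catalase; compound: single concentration of 10 µM compound, 0.5% DMSO final; technique: FRET read of cyan and yellow fluorescence; timing: 50 min enzyme reaction, room temperature, light-protected; reagent: SFCypet-SUMO1-SFYpet substrate at 25 nM; control set: no-enzyme low, enzyme-DMSO high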
SENP8 block-2: human SENP8 protease inhibitors, primary screen, biochemical, fluorescence, Nedd8 protein substrate, uHTS | inhibition, % at 20 µM | Sentrin-specific protease 8 (Homo sapiens), Q96LD8 | 360,000 tested, 0.64% active | AID 602440, 2012 | recombinant SENP8; in the data active = inhibition mostly above about 40%, no sharp cut-off; inactive = mostly below about 27%
SENP7 inh: SENP7 protease inhibitors, primary screen, biochemical, luminescence, uHTS | recombinant SENP7, Z-RLRGG-aminoluciferin luminescence, 40 min | inhibition, % at 5 µM | 330,000 tested, 1.5% active;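 active = inhibition above about 50% at the single test dose, limit read from the data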
HSP90 refold inh: HSP90 inhibitors, primary screen, cell lysate, luminescence | Heat shock protein HSP 90 (rabbit reticulocyte lysate; luciferase refolding) | Rabbit reticulocyte lysate, luciferase refolding luminescence, 3 h | inhibition, % at 5.6 µM | 290,000 tested, 0.91% active;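 active = inhibition above the screen-wide mean plus 3 SD, computed separately per campaign, cut at about 16% in these data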;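 also: inhibitors lower the luminescence because luciferase stays unfolded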
SENP8 confirm: SENP8 protease inhibitors, retest, confirmation, biochemical, luminescence, single concentration | shares compounds with SENP7 inh | Recombinant SENP8, Z-RLRGG-aminoluciferin luminescence, 60 min | inhibition, % at 12.5 µM | 6,200 tested, 40% active | AID 488912, 2010;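 active = mean inhibition across replicates above about 50%, limit read from the data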
SENP6 conf: SENP6 protease inhibitors, confirmation, biochemical, luminescence, single concentration; inhibition, % at 12.5 µM; 6,200 tested, 58% active; recombinant SENP6, Z-RLRGG-aminoluciferin luminescence; AID 488915, 2010; shares compounds with SENP7 inh
SENP7 conf: SENP7 protease inhibitors, retest, confirmation, biochemical, luminescence, single concentration. AID 488917, 2010. 6,200 tested, 69% active. recombinant SENP7, Z-RLRGG-aminoluciferin luminescence, 40 min. inhibition, % at 12.5 µM. shares compounds with SENP7 inh
Casp3 SENP sel: caspase-3 protease inhibitors, confirmation, selectivity assay for SENP inhibitor project, biochemical, single concentration | AID 488918, 2010 | purified caspase-3, Z-DEVD-aminoluciferin luminescence, 60 min | 6,200 tested, 60% active | shares compounds with SENP7 inh | inhibition, % at 12.5 µM;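 active = mean inhibition above about 50%, limit read from the data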
SENP luc ctr: interferes with luciferase luminescence in SENP counter-screen | AID 488919 | shares compounds with SENP7 inh | Pre-incubated SENP8/Z-RLRGG-aminoluciferin, luciferase luminescence interference | inhibition, % at 12.5 µM | 6,200 tested, 39% active;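 active = mean inhibition above about 50% when retested at one dose, limit read from the data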
Hits are given with their value; . = inactive; / = no result given. Sampled rows, rich in hits. Any-hit rate of the full collection: about 2.9%.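 The calls were made as follows, unless noted: active = mean inhibition above about 50% in the one-dose retest (limit read from the data); inactive = the rest.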

SMILES | SENP6 block | SENP8 block-1 | SENP1 FRET inh | SENP8 block-2 | SENP7 inh | HSP90 refold inh | SENP8 confirm | SENP6 conf | SENP7 conf | Casp3 SENP sel | SENP luc ctr
O=C(COC(=O)c1cccc(NC(=O)c2ccco2)c1)c1ccc(Br)cc1 | 70 | . | . | . | 72 | . | . | 61 | 78 | . | .
Clc1ccc(-c2nnc(SCc3nc4ccccc4[nH]3)o2)c(Cl)c1 | . | . | . | . | . | . | / | / | / | / | /
Cc1cccc(C(=O)Nc2sc3c(c2C#N)CCCCC3)c1 | . | . | . | . | 77.2 | . | . | . | . | . | .
COc1ccc2c(c1)oc(=O)c1cc(OC)ccc12 | 65 | . | . | . | 80 | . | . | . | 63 | 65 | .
COc1ccc(-c2cc(=O)c3cc(OC)ccc3[nH]2)cc1 | 84 | 74 | . | . | 81 | . | . | 78 | 96 | 93 | .
Cc1ccc(C(=O)Nc2nc(-c3ccccn3)cs2)s1 | . | . | . | . | . | / | / | / | / | / | /
COc1ccc(/C=C/c2nc3ccccc3n2C)cc1 | 101 | 96 | . | . | 101 | 40 | 100 | 101 | 103 | 99 | 97
COc1ccc(C(=O)NCC(=O)OCC(=O)Nc2cccc(S(=O)(=O)N3CCCC3)c2)cc1 | . | . | . | . | . | . | / | / | / | / | /
CC(C)n1nc(C(=O)Nc2cccc(S(=O)(=O)N3CCOCC3)c2)c2ccccc2c1=O | . | . | . | . | . | / | / | / | / | / | /
Nc1ccc(Nc2nc(-c3cccs3)cs2)cc1 | . | . | . | . | . | . | / | / | / | / | /
O=C(CCN1C(=O)/C(=C/c2ccccc2Cl)SC1=S)Nc1cccnc1 | . | . | . | . | . | . | / | / | / | / | /
CCC(=O)Nc1cccc(-c2ccc(N3CCN(C)CC3)nn2)c1 | . | . | . | . | . | . | / | / | / | / | /
CC(/C=N/N1CCN(c2ccccc2)CC1)=C\c1ccco1 | 96 | 95 | . | . | 98 | . | . | 87 | 91 | 71 | .
COc1ccc(N(CC(=O)NCc2ccc(C)cc2)S(=O)(=O)c2c(C)noc2C)cc1 | . | . | . | . | . | . | / | / | / | / | /
Cc1ccc(S(=O)(=O)c2n[nH]n3c2nc(=O)c2ccccc23)cc1 | . | . | . | . | . | . | / | / | / | / | /
COc1ccc(C/C(N)=N/O)cc1 | . | . | . | . | . | . | / | / | / | / | /
Cc1cccnc1Nc1nc(-c2ccccc2)cs1 | 97 | 92 | . | . | 97 | . | . | 96 | 102 | 82 | 74
Cc1cccc2sc(NC(=O)c3ccc(NS(=O)(=O)c4cccs4)cc3)nc12 | 86 | 70 | . | . | . | . | . | 81 | . | . | .
COc1ccc(C(=O)c2ccc(OC)c(Br)c2)cc1Br | 98.0 | . | . | . | . | . | . | . | . | . | .
Cc1ccc2c(c1)c1c3n2CCN(C(=O)CCl)C3CCC1 (stereo not drawn) | . | . | . | . | . | . | / | / | / | / | /
Oc1ccc(Cl)cc1N=Nc1ccccc1 | 73.3 | . | . | . | 67.4 | . | . | . | 80.4 | . | .
COc1ccc(NC(=O)c2cccs2)cc1 | 60 | . | . | . | . | . | . | . | 74 | 79 | 62

Assay outcomes (PubChem BioAssay)
